Data published in ChEMBL document CHEMBL4014335, “Activation of Phenyl 4-(2-Oxo-3-alkylimidazolidin-1-yl)benzenesulfonates Prodrugs by CYP1A1 as New Antimitotics Targeting Breast Cancer Cells” (J Med Chem, 2017).
The source made the active and inactive calls. No cut-off for these calls is given here.

Legend:
HT-29 = experiment: Antiproliferative activity against human HT-29 cells after 48 hrs by SRB assay; assay type: functional, cell-based; details: HT-29, 48 h
Method in brief: (§1)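 SRB assay run as in the NCI screen with slight modifications. Seeding: HT-29 5.0 x 10^3, M21 3.5 x 10^3, MCF7 7.5 x 10^3 cells; cells preincubated 24 h. Drug in DMSO added at 0.75 to 1.0 x 10^5 nM for 48 h. TCA fixation, sulforhodamine B staining, absorbance 530-565 nm. At least two experiments in triplicate; runs accepted only when relative SD < 10%.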

MDA-MB-468 [1] = experiment: Cytotoxicity against human MDA-MB-468 cells after 72 hrs in presence of CYP1A1 inhibitor ketoconazole by SRB assay; assay type: functional, cell-based
Method in brief: (§2)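 MDA-MB-468 cells (5.0 x 10^3/well) seeded and incubated 24 h. Drug freshly dissolved in DMSO, given at 0.75 to 1.0 x 10^5 nM, together with subtoxic CYP inhibitor, for 72 h. Cells fixed with cold 10% TCA and stained with 0.1% sulforhodamine B. Bound dye taken up in 10 mM Tris, absorbance read at 530-565 nm. At least two experiments, triplicate cultures.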

[2] = Selectivity ratio of IC50 for human HT-29 cells to IC50 for human MCF7 cells; assay type: functional
Method in brief: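 Ratio is IC50 in reference line over IC50 in sensitive line. […] Cells in DMEM with 5% calf serum at 37 °C. At least two experiments, triplicate cultures; assay accepted when relative SD < 10%.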

MDA-MB-231 [3] = experiment: Antiproliferative activity against ER/PR/HER2 deficient human MDA-MB-231 cells after 72 hrs in presence of phenol red by SRB assay; assay type: functional, cell-based
Method in brief: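 SRB antiproliferative assay (modified NCI protocol). Cells seeded per well (SK-BR-3, MDA-MB-231, T47D, HT-1080, HT-1080 CYP1A1 and empty-vector: 3.0 x 10^3; MDA-MB-468: 5.0 x 10^3; MCF7: 7.5 x 10^3), preincubated 24 h. DMSO-solubilized drug added at 0.75 to 1.0 x 10^5 nM, then 72 h. Fixed with cold 10% TCA, stained with 0.1% sulforhodamine B, absorbance read at 530-565 nm. At least two experiments, triplicate cultures.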

MCF7 [4] = experiment: Cell cycle arrest in human MCF7 cells assessed as accumulation at subG1 phase at 50 nM after 24 hrs by DAPI-staining based FACS analysis (reference value: 1.4%); assay type: functional
MCF7 [5] = experiment: Cell cycle arrest in human MCF7 cells assessed as accumulation at G2/M phase at 50 nM after 24 hrs by DAPI-staining based FACS analysis (reference value: 22.3%); assay type: functional
MCF7 [6] = experiment: Cell cycle arrest in human MCF7 cells assessed as accumulation at G0/G1 phase at 50 nM after 24 hrs by DAPI-staining based FACS analysis (reference value: 65.5%); assay type: functional
MDA-MB-231 [7] = experiment: Cell cycle arrest in human MDA-MB-231 cells assessed as accumulation at subG1 phase at 50 nM after 24 hrs by DAPI-staining based FACS analysis (reference value: 4.1%); assay type: functional
MDA-MB-231 [8] = experiment: Cell cycle arrest in human MDA-MB-231 cells assessed as accumulation at S phase at 50 nM after 24 hrs by DAPI-staining based FACS analysis (reference value: 9.7%); assay type: functional
MDA-MB-468 [9] = experiment: Cell cycle arrest in human MDA-MB-468 cells assessed as accumulation at G0/G1 phase at 50 nM after 24 hrs by DAPI-staining based FACS analysis (reference value: 63.3%); assay type: functional
M21 = experiment: Antiproliferative activity against human M21 cells after 48 hrs by SRB assay; assay type: functional, cell-based; details: M21, 48 h; method in brief: as §1
MDA-MB-468 [10] = experiment: Cytotoxicity against human MDA-MB-468 cells after 72 hrs in presence of CYP1A1 inhibitor quercetin by SRB assay; assay type: functional, cell-based; method in brief: as §2
MDA-MB-468 [11] = experiment: Cytotoxicity against human MDA-MB-468 cells after 72 hrs in presence of CYP1A1 inhibitor alpha-naphthoflavone by SRB assay; assay type: functional, cell-based
Method in brief: (§3)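 MDA-MB-468 cells co-incubated for 72 h with drug plus a subtoxic concentration of a CYP inhibitor. Viability read by SRB assay: TCA fixation, sulforhodamine B staining, absorbance at 530-565 nm.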

MDA-MB-468 [12] = experiment: Cytotoxicity against human MDA-MB-468 cells after 72 hrs in presence of CYP1A1 inhibitor resveratrol by SRB assay; assay type: functional, cell-based; method in brief: as §2
MDA-MB-231 [13] = experiment: Cell cycle arrest in human MDA-MB-231 cells assessed as accumulation at G2/M phase at 50 nM after 24 hrs by DAPI-staining based FACS analysis (reference value: 15.5%); assay type: functional
MDA-MB-468 [14] = experiment: Cell cycle arrest in human MDA-MB-468 cells assessed as accumulation at S phase at 50 nM after 24 hrs by DAPI-staining based FACS analysis (reference value: 17%); assay type: functional
[15] = Stability in human liver microsomes assessed as compound remaining after 60 mins by HPLC-MS analysis
MCF7 [16] = experiment: Cell cycle arrest in human MCF7 cells assessed as accumulation at S phase at 50 nM after 24 hrs by DAPI-staining based FACS analysis (reference value: 10.6%); assay type: functional
MDA-MB-468 [17] = experiment: Cytotoxicity against human MDA-MB-468 cells after 72 hrs in presence of CYP inhibitor aniline by SRB assay; assay type: functional, cell-based; method in brief: as §3
MDA-MB-468 [18] = experiment: Cytotoxicity against human MDA-MB-468 cells after 72 hrs in presence of CYP1A1 inhibitor capsaicin by SRB assay; assay type: functional, cell-based; method in brief: as §3
MDA-MB-468 [19] = experiment: Cell cycle arrest in human MDA-MB-468 cells assessed as accumulation at S phase at 8 nM after 24 hrs by DAPI-staining based FACS analysis (reference value: 17%); assay type: functional
MDA-MB-468 [20] = experiment: Cell cycle arrest in human MDA-MB-468 cells assessed as accumulation at G0/G1 phase at 8 nM after 24 hrs by DAPI-staining based FACS analysis (reference value: 63.3%); assay type: functional
MDA-MB-231 [21] = experiment: Cell cycle arrest in human MDA-MB-231 cells assessed as accumulation at S phase at 8 nM after 24 hrs by DAPI-staining based FACS analysis (reference value: 9.7%); assay type: functional
MCF7 [22] = experiment: Cell cycle arrest in human MCF7 cells assessed as accumulation at G0/G1 phase at 8 nM after 24 hrs by DAPI-staining based FACS analysis (reference value: 65.5%); assay type: functional
MCF7 [23] = experiment: Cell cycle arrest in human MCF7 cells assessed as accumulation at G2/M phase at 8 nM after 24 hrs by DAPI-staining based FACS analysis (reference value: 22.3%); assay type: functional
MDA-MB-231 [24] = experiment: Cell cycle arrest in human MDA-MB-231 cells assessed as accumulation at subG1 phase at 8 nM after 24 hrs by DAPI-staining based FACS analysis (reference value: 4.1%); assay type: functional
MDA-MB-231 [25] = experiment: Cell cycle arrest in human MDA-MB-231 cells assessed as accumulation at G0/G1 phase at 8 nM after 24 hrs by DAPI-staining based FACS analysis (reference value: 70.7%); assay type: functional

For CCCCN1CCN(c2ccc(S(=O)(=O)Oc3cc(OC)c(OC)c(OC)c3)cc2)C1=O, the IC50 (HT-29) was 3.6 µM, the Activity (MDA-MB-468 [1]) was “inactive” and the “Ratio IC50” value [2] was 360. The Activity (MDA-MB-231 [3]) was “inactive”, the Activity (MCF7 [4]) was 4.3% and the Activity (MCF7 [5]) was 90.2%. For the same compound, the Activity (MCF7 [6]) was 3.7%, the Activity (MDA-MB-231 [7]) was 2.1% and the Activity (MDA-MB-231 [8]) was 9.2%. The Activity (MDA-MB-468 [9]) was 13.2%, the IC50 (M21) was 3.8 µM and the Activity (MDA-MB-468 [10]) was “inactive”. The Activity (MDA-MB-468 [11]) was “inactive”, the Activity (MDA-MB-468 [12]) was “inactive” and the Activity (MDA-MB-231 [13]) was 15.6%. It also gave an Activity (MDA-MB-468 [14]) of 15%, a remaining at 1 h [15] of 25% and an Activity (MCF7 [16]) of 1.8%. The Activity (MDA-MB-468 [17]) was “Active” and the Activity (MDA-MB-468 [18]) was “inactive”.

In the case of COc1cc(OS(=O)(=O)c2ccc(N3CCNC3=O)cc2)cc(OC)c1OC, the Activity (MDA-MB-468 [19]) is reported as 13.3%, the Activity (MDA-MB-468 [20]) is reported as 10.6% and the Activity (MDA-MB-231 [21]) is reported as 8.9%. It also gave an Activity (MCF7 [22]) of 9.6%, an Activity (MCF7 [23]) of 44.1% and an Activity (MDA-MB-231 [24]) of 6.9%. The Activity (MDA-MB-231 [25]) was 7.3%.
